High-throughput results as filed in PubChem.
hERG protect – hERG rescue from dofetilide block, primary screen, cell-based, CHO-hERG, FluxOR thallium flux, dofetilide IC70; AID 1511, 2009; dofetilide IC70 present; activation (rescue from dofetilide block), less the hit threshold, % at 10 µM; hit rate 0.51% among 310,000; Voltage-gated inwardly rectifying potassium channel KCNH2 (Homo sapiens), Q12809;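 active = activation above the mean of controls blocked by dofetilide plus 5 SD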;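 also: thallium influx through hERG after potassium depolarization seen as dye fluorescence rise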
KCNQ1 block – inhibitors of human KCNQ1 channel, primary screen, cell-based, thallium flux, high-throughput; hit rate 1.3% among 310,000; CHO-K1 KCNQ1, FluxOR thallium flux fluorescence; hits give high values; B-score at 10 µM;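 active = compounds whose thallium flux B-score, printed positive for inhibition, exceeds three library SD while starting fluorescence stays within three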;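 also: channel opened by potassium depolarization with thallium stimulus after 20 min compound exposure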
Target sequence (P51787 whole entry, looked up): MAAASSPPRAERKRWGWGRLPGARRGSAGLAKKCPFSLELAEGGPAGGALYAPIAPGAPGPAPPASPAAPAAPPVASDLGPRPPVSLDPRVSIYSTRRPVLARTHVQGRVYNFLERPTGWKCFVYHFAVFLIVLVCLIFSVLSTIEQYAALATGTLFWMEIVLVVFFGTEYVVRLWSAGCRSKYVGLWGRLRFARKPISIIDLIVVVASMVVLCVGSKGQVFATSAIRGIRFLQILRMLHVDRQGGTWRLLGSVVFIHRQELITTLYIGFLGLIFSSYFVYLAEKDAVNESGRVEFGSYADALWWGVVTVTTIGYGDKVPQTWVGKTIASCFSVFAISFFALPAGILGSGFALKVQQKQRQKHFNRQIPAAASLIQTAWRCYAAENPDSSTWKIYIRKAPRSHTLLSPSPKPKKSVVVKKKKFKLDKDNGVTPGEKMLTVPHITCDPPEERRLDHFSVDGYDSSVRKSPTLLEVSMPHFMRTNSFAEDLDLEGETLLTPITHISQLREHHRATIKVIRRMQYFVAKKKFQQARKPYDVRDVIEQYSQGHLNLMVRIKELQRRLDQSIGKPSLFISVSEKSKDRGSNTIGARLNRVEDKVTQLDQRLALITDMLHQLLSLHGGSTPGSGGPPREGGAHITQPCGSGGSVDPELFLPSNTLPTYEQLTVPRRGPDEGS
KCNK3 inh – human KCNK3 channel inhibitors, primary screen, CHO cells, FluxOR thallium flux, B-score. Potassium channel subfamily K member 3 (Homo sapiens), O14649. FluxOR fluorescence; hits give low values. B-score at 10 µM. hit rate 0.84% among 340,000. AID 602410, 2012;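 active = B-score under library mean minus 4 SD, starting fluorescence ratio at most library mean plus 5 SD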;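 also: more negative B-score means stronger inhibition of thallium flux through KCNK3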
Cl transport mod – KCC2 cotransporter modulators, thallium flux, primary screen, cell-based, HEK293 KCC2, FluoZin-2 fluorescence, MLSMR; B-score of Tl+ flux slope (higher = more flux/activation; lower = inhibition) at 10 µM; hit rate 2.2% among 190,000; KCC2 cells, thallium flux FluoZin-2 fluorescence; Solute carrier family 12 member 5 (Homo sapiens), Q9H2X9; AID 1456, 2008;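 active = thallium flux slope and its plate-corrected score both differing from the plate sample mean at a set confidence after two filtering rounds, in either direction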;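 also: slope of fluorescence scaled to starting intensity during 10 to 20 s after thallium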
KCNK9 inh – KCNK9 potassium channel inhibitors, primary screen, HEK293 cells, thallium flux; Potassium channel subfamily K member 9 (Homo sapiens), Q9NPC2; FluxOR thallium flux fluorescence; hits give low values; B-score at 10 µM; hit rate 1.2% among 310,000;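 active = ratio B-score over 3 SD below the library mean, with starting fluorescence within 5 SD of its mean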;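 also: negative B-score means less thallium flux so channel inhibition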
KCNQ1 act – potentiators or activators of KCNQ1 channel, primary screen, cell-based, thallium flux, high-throughput. B-score at 10 µM. hit rate 0.35% among 310,000. CHO-K1 KCNQ1, thallium flux FluxOR fluorescence; hits give high values;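 active = fluorescence ratio B-score, a plate-corrected score, at least three library SD, with initial intensity B-score within 5 SD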
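Doses: Single concentration per compound, DMSO matched to controls | Test system: KCNQ1-transfected CHO-K1 cells | Timing: 90 min dye loading and 20 min compound exposure, both at room temperature | Measured by: Kinetic FluxOR thallium fluorescence, 10-s 1-Hz baseline, 110-s post-stimulus read | Medium: Assay buffer with matched DMSO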
KCNK9 block conf – KCNK9 potassium channel inhibitors, confirmation, HEK293 cells, thallium flux, duplicate. FluxOR thallium flux fluorescence. inhibition, % at 10 µM. shares compounds with KCNK9 inh. hit rate 43% among 4,900;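 active = thallium signal inhibited by more than 5 SD of the compound-free buffer control wells, on both duplicate plates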
Kir2-1 spec – mouse Kir2.1 channel inhibition, confirmation, selectivity assay for KCNK9 modulator project, cell-based, HEK293, thallium flux; shares compounds with KCNK9 inh; hit rate 4% among 4,900; inhibition, % at 10 µM; Kir2.1 cells, FluxOR thallium flux fluorescence; AID 492993, 2010;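 active = thallium signal drop more than 5 SD beyond the mean of the no-compound control wells, seen in both duplicate plates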;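 also: signal is fluorescence rise after thallium addition divided by baseline fluorescence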
KCNK9 uninduced – thallium flux in non-induced HEK293 cells, confirmation, counter-screen for KCNK9 inhibitor project, cell-based, second counter screen, non-induced KCNK9-HEK293. shares compounds with KCNK9 inh. FluxOR thallium flux. inhibition, % at 10 µM. hit rate 40% among 4,900. AID 492997, 2010;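 active = thallium signal drop beyond 5 SD of the untreated control mean, on both duplicate plates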
Hits are given with their value; 0 = inactive; - = no result given. This is a sample that favours compounds with a hit; in the whole collection about 4.1% have one here.

SMILES | hERG protect | KCNQ1 block | KCNK3 inh | Cl transport mod | KCNK9 inh | KCNQ1 act | KCNK9 block conf | Kir2-1 spec | KCNK9 uninduced
CCOc1ccc(C2C(C#N)=C(N)SC(N)=C2C#N)cc1OC | 0 | 0 | - | 0 | 0 | 0 | - | - | -
CC1CCC(C(C)C)C(OC(=O)Cn2c(-c3ccccc3)[n+](C)c3ccccc32)C1 (stereo not drawn) | 0 | 0 | 0 | 0 | -8.8 | 0 | 64% | 74% | 0
CCOC(=O)N1CCN(C(=O)COC(=O)c2cc(Cl)cc(Cl)c2)CC1 | - | - | 0 | - | - | - | - | - | -
O=C(NCC1COc2ccccc2O1)c1ccccc1 (stereo not drawn) | 0 | 0 | 0 | 0 | 0 | 0 | - | - | -
COCCn1c(SCC(=O)Nc2nnc(C)s2)nnc1-c1ccco1 | 0 | 0 | 0 | 0 | 0 | 0 | - | - | -
CC1CN(S(=O)(=O)c2ccc(C(=O)Nc3nnc(-c4ccc5c(c4)CCCC5)o3)cc2)CC(C)O1 (stereo not drawn) | 0 | 0 | 0 | 7.9 | 0 | 0 | 0 | 0 | 0
O=C(Nc1ccc(F)cc1)c1sccc1SCc1cccc(C(F)(F)F)c1 | 0 | 0 | 0 | 0 | -12.6 | 0 | 62.0% | 46.0% | 47.5%
CCOc1ccc(OCc2ccc(C(=O)N3CCCC(C)C3)cc2)cc1 (stereo not drawn) | 0 | 0 | 0 | 0 | 0 | 0 | 0 | 0 | 0
O=C(NCCCCNC(=O)c1ccc(Cl)s1)c1ccc(Cl)s1 | 0 | 0 | 0 | 0 | 0 | 0 | - | - | -
N#Cc1c(SCc2ccccc2)sc(C(=O)c2ccccc2)c1N | 0 | 0 | 0 | 0 | 0 | 0 | - | - | -
COc1ccc(N(CCCN2C(=O)c3cccc4cccc(c34)C2=O)C(=O)c2cccnc2)cc1 | 0 | 0 | 0 | 0 | 0 | 0 | 0 | 0 | 0
CCCC[C@H](CN[C@@H](CNC)[C@H](C)CC)NCCC12CCC(CC1)C2 | 0 | 0 | 0 | - | 0 | 0 | - | - | -
Cc1ccc(CCS(=O)(=O)c2ccc(C(C)(C)C)cc2)cn1 | 0 | 0 | 0 | - | 0 | 0 | - | - | -
O=C(CN1CCN(c2ccc(O)cc2)CC1)Nc1ccc2c(c1)OCCCO2 | - | - | 0 | - | - | - | - | - | -
Cc1cccc(Oc2ccc(S(=O)(=O)N3CCCCC3)cc2N)c1 | 0 | 0 | 0 | 0 | -10.5 | 0 | 50.5% | 0 | 31.0%
COc1cc(C(=O)OCC(=O)N2CCC(Cc3ccccc3)CC2)cc(OC)c1OC | 0 | 0 | 0 | - | 0 | 0 | 0 | 0 | 0
COC(=O)/C(=C/c1ccc2c(c1)c1ccccc1n2C)NC(=O)c1ccccc1 | 0 | 0 | 0 | 0 | -8.6 | 0 | 54% | 0 | 38%
O=C(NNC(=O)c1cc(-c2ccncc2)nc2ccccc12)Nc1ccc(F)cc1 | 0 | 0 | 0 | - | 0 | 0 | - | - | -
O=C(c1ccc2c(c1)OCO2)C1CCCN(Cc2cccn2-c2cccnc2)C1 (stereo not drawn) | 0 | 0 | 0 | - | 0 | 0 | - | - | -
Fc1ccccc1Cc1noc(CN2CCN(C/C=C/c3ccccc3)CC2)n1 | 0 | 0 | 0 | 0 | 0 | 0 | 0 | 0 | 0
C=CCCC1(C)C(=O)N(c2ccccc2)c2ccccc21 (stereo not drawn) | 0 | 0 | 0 | 0 | -8.9 | 0 | 42.5% | 0 | 39.0%
COC(=O)c1cc(=O)n(CCc2ccccc2)c(=Nc2ccc(F)cc2)s1 | 0 | 8 | 0 | 0 | -10 | 0 | 35% | 0 | 34%
COc1cccc(/C=N/Nc2nc(Nc3ccccc3)nc(-n3nc(C)cc3C)n2)c1O | 0 | 0 | 0 | 0 | -10.3 | 0 | 43.0% | 0 | 23.5%
